Screening data from PubChem BioAssay.
An excerpt weighted towards active compounds, which were near 3.1% of everything screened.
rCAG RNA binder: binds r(CAG) RNA repeats; r(CAG) RNA repeat, TO-PRO-1 dye displacement fluorescence; inhibition, % at 3 µM; hit rate 1.3% among 370,000;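 active = inhibition above the plate cutoff, the mean of all test compounds on that plate plus 3 SD, cut at about 35% in these data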;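 note: 0% = DMSO alone and 100% = 100 µM mitoxantrone as full dye displacement; higher means more dye released from RNA so lower well fluorescence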
CSN inh: blocks human CSN-mediated cullin deneddylation | Q92905 | Purified CSN, SCF-Nedd8-OG deneddylation, fluorescence polarization | inhibition, % at 12.5 µM | hit rate 0.38% among 360,000;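 active = pattern-corrected inhibition above about 35%, with an unprinted fluorescence ratio check between 0.5 and 1.5, limit read from the data, passing the limit was not always enough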;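 note: 0% = enzyme with substrate and 100% = substrate without enzyme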
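assay system = purified human Csn5 enzyme expressed in HEK293T cells | amount = 0.24 nM enzyme | buffer or medium = Tris/NaCl/DTT buffer, pH 7.5 | reagent = 10 nM SCFSkp2-Nedd8OG | compound = one concentration, 12.5 µM, 0.25% DMSO | times = 90 min reaction at room temperature | signal = FP | read-out basis = % inhibition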
MBD2 inh: inhibitors of human MBD2 binding to methylated oligonucleotide; TR-FRET; inhibition, % at 4.4 µM; hit rate 0.31% among 370,000; Q9UBB5; in the data active = inhibition above about 13%
Target sequence (Q9UBB5 whole entry, looked up): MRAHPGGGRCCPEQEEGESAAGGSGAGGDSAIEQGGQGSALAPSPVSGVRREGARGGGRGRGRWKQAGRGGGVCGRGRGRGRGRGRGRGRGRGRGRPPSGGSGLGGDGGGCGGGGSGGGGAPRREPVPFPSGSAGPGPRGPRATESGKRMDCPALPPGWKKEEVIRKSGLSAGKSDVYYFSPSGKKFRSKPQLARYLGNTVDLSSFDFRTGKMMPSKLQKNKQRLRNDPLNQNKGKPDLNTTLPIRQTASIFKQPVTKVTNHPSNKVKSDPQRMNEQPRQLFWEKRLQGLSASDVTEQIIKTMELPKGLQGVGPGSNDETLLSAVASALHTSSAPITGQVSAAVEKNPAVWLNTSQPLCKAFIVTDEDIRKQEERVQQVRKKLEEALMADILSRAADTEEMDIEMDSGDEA
UHRF1 binding: blocks human UHRF1 binding to methylated DNA | hit rate 0.75% among 370,000 | UHRF1 binding to methylated oligo, TR-FRET | Q96T88 | inhibition, % at 4.4 µM; in the data active = inhibition above about 21%;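 note: UHRF1 SRA domain binding a hemimethylated CpG hairpin DNA probe; 0% = median of test compound wells and 100% = reference inhibitor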
ATG4B inh: ATG4B (human) cysteine protease inhibition; Q9Y4P1; ATG4B cleavage of LC3-PLA2, NBD-HPC fluorescence, 1 h; inhibition, % at 8.33 µM; hit rate 0.51% among 340,000; AID 504462; in the data active = inhibition above about 40%
LEDGF integ inh: blocks HIV-1 LEDGF/p75-dependent DNA integration; inhibition, % at 3.7 µM; TR-FRET IN-LEDGF/p75 DNA integration, Eu/Cy5; hit rate 0.64% among 370,000;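 active = inhibition above the screen-wide mean plus 3 SD, cut at about 13% in these data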;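 note: signal is the Cy5 over europium emission ratio at 671 and 618 nm; 0% = plate median of compound wells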
UHRF1 ctr MBD2: UHRF1 methyl-oligo binding inhibition as MBD2 counter-screen | UHRF1 binding to methylated oligonucleotide, TR-FRET | shares compounds with MBD2 inh | inhibition, % at 4.4 µM | hit rate 25% among 1,000; in the data active = inhibition above about 21%;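 note: UHRF1 SRA domain binding a labeled hemimethylated CpG hairpin DNA; 0% = vehicle only and 100% = reference inhibitor with vehicle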
MBD2 confirm: confirmation of human MBD2-DBD methylated oligonucleotide binding inhibitors; AID 720531; shares compounds with MBD2 inh; TR-FRET MBD2-DBD binding to methylated oligonucleotide; inhibition, % at 4.4 µM; hit rate 26% among 1,000
IN multimer act: activates HIV-1 integrase multimerization in LEDGF counter-screen. shares compounds with LEDGF integ inh. activation, % at 7.7 µM. hit rate 17% among 2,000. TR-FRET HIV-1 integrase multimerization, biochemical; in the data active = activation above about 8.9%
TRFRET interf: optically interferes with TR-FRET readout in LEDGF counter-screen. shares compounds with LEDGF integ inh. TR-FRET optical interference counterscreen, HIV-1 IN multimerization. inhibition, % at 7.7 µM. 2,000 tested, under 10 active. AID 1053135;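 active = inhibition above the mean over all tested compounds plus 3 SD, which no compound reached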;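 note: 0% = integrase with antibodies and DMSO and 100% = antibodies without integrase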
LEDGF integ conf: LEDGF/p75-dependent HIV-1 integration inhibition, confirmation; shares compounds with LEDGF integ inh; TR-FRET LEDGF/p75-dependent HIV-1 integration, biochemical; inhibition, % at 3.7 µM; hit rate 36% among 2,000; AID 1053136
The depositor's hits bear a star. Cut-off read from the data, not from the text of the source, unless noted: active = inhibition above about 14%; inactive = the rest.

Screening Cc1cc(/C=C2\SC(=O)NC2=O)c(C)n1-c1ccc(N(C)C)cc1 returned rCAG RNA binder 21, CSN inh 0, MBD2 inh 17*, UHRF1 binding 39*, ATG4B inh 5, LEDGF integ inh 42*, UHRF1 ctr MBD2 8, MBD2 confirm 3, IN multimer act 2, TRFRET interf -6 and LEDGF integ conf -1.
For COC(=O)c1cc(O)cc(OC)c1Oc1cc(C)cc(O)c1C(=O)O the results were rCAG RNA binder 21, CSN inh 41*, MBD2 inh 14*, UHRF1 binding 29*, ATG4B inh -17, LEDGF integ inh 19*, UHRF1 ctr MBD2 56*, MBD2 confirm 30*, IN multimer act 40*, TRFRET interf -202 and LEDGF integ conf 58*.
`CCOC(=O)c1ccc(N2C(=O)Cc3ccccc3C2=O)cc1` gave rCAG RNA binder 22, CSN inh 5, MBD2 inh -4, UHRF1 binding -1, ATG4B inh -9 and LEDGF integ inh 1.
`Cc1ccc(NC(=O)CN(C)C(=O)c2cccc(-n3cccc3)c2)cc1` gave rCAG RNA binder 8, CSN inh 29, MBD2 inh 36*, UHRF1 binding 77*, ATG4B inh -1, LEDGF integ inh 2, UHRF1 ctr MBD2 66* and MBD2 confirm 47*.
Cc1cc(C)cc(NC(=O)NC2CCN(S(=O)(=O)c3ccc(F)cc3)CC2)c1 was read as rCAG RNA binder 2, MBD2 inh -1, UHRF1 binding -1 and LEDGF integ inh 5.
O=C(O)c1ccc(-n2c(-c3cc(-c4ccco4)[nH]n3)n[nH]c2=S)cc1 was read as rCAG RNA binder 16, CSN inh 42*, MBD2 inh 27*, UHRF1 binding 83*, ATG4B inh 6, LEDGF integ inh 53*, UHRF1 ctr MBD2 73*, MBD2 confirm 23*, IN multimer act 10*, TRFRET interf -52 and LEDGF integ conf 42*.
Cc1cc(=O)n(C2CCS(=O)(=O)C2)[nH]1 (stereo unspecified) was read as rCAG RNA binder 0, CSN inh 3, MBD2 inh 14*, UHRF1 binding 17, ATG4B inh 7, LEDGF integ inh 22*, UHRF1 ctr MBD2 -2, MBD2 confirm 2, IN multimer act -2, TRFRET interf 9 and LEDGF integ conf 0.
`CN(Cc1ccccc1)S(=O)(=O)c1cccc(C(=O)OCc2cccc(C(F)(F)F)c2)c1` gave rCAG RNA binder 4, MBD2 inh -3, UHRF1 binding 1 and LEDGF integ inh 3.
COc1ccc2c(=O)c3c(=O)n(-c4ccccc4)c(-c4ccc(C)cc4)nc3oc2c1 was read as rCAG RNA binder 2, CSN inh -1, MBD2 inh 19*, UHRF1 binding 11, ATG4B inh -4, LEDGF integ inh -1, UHRF1 ctr MBD2 18 and MBD2 confirm 68*.
For CCn1c(C)nc2cc(C(=O)N/N=C/c3ccc(O)c(O)c3O)ccc21 the results were rCAG RNA binder 32, CSN inh 7, MBD2 inh 16*, UHRF1 binding 19, ATG4B inh 0, LEDGF integ inh 73*, UHRF1 ctr MBD2 3, MBD2 confirm 2, IN multimer act 52*, TRFRET interf -264 and LEDGF integ conf 70*.
COC(=O)[C@]12C[C@H](CC(=O)N3CCN(C(=O)c4ccco4)CC3)C(=O)N(CCc3ccc(OC)c(OC)c3)C1=C[C@H](C(C)C)O[C@@H]2C1CC1 was read as rCAG RNA binder 1, MBD2 inh -3, UHRF1 binding -1 and LEDGF integ inh 3.
`CCC(C)(C)NC(=O)C(c1cccc(OC)c1OC)N(CCC(C)C)C(=O)CCC(=O)Nc1cc(C)on1` (stereo unspecified) gave rCAG RNA binder -5, CSN inh 3, MBD2 inh -2, UHRF1 binding 2, ATG4B inh -10 and LEDGF integ inh -6.
Screening O=C1CC(c2ccco2)CC(O)=C1C=Nc1ccccc1-c1ccccc1 (stereo unspecified) returned rCAG RNA binder -6, CSN inh 2, MBD2 inh 5, UHRF1 binding -1, ATG4B inh 7 and LEDGF integ inh 2.
For O=C1NC(=S)NC1=Cc1ccco1 the results were rCAG RNA binder 17, CSN inh 19, MBD2 inh 21*, UHRF1 binding 61*, ATG4B inh 5, LEDGF integ inh 56*, UHRF1 ctr MBD2 19, MBD2 confirm 4, IN multimer act 7, TRFRET interf -34 and LEDGF integ conf 41*.
`CCOc1cc(N2CCOCC2)c(OCC)cc1NC(C)C(=O)N1CCN(CC)CC1` (stereo unspecified) gave rCAG RNA binder 25, CSN inh 5, MBD2 inh 51*, UHRF1 binding 91*, ATG4B inh -5, LEDGF integ inh 63*, UHRF1 ctr MBD2 1, MBD2 confirm -3, IN multimer act 2, TRFRET interf -10 and LEDGF integ conf 10.
Screening COc1cc(Br)c(C(=O)c2nccc3cc(OC)c(OC)cc23)cc1OC returned rCAG RNA binder -2, CSN inh 22, MBD2 inh 14*, UHRF1 binding 25*, ATG4B inh 16, LEDGF integ inh 15*, UHRF1 ctr MBD2 37*, MBD2 confirm 26*, IN multimer act 3, TRFRET interf -10 and LEDGF integ conf 75*.
Screening CC(C)C[C@@H]1O[C@H](CCc2ccccc2)CC2=C1C(=O)OC(C)(C)O2 returned rCAG RNA binder 0, CSN inh -1, MBD2 inh 0, UHRF1 binding 0 and LEDGF integ inh -1.
